From ChEMBL document CHEMBL3097989, “Antimicrobial activity of de novo designed cationic peptides against multi-resistant clinical isolates” (Eur J Med Chem, 2014)
One block for each molecule: values may come before it. Calls of active or inactive are those of the source. No cut-off for these calls is given here. Where a SMILES comes first, the peptide text is derived from it.

Columns and labels:
Staphylococcus aureus [1] = assay: Antibacterial activity against Staphylococcus aureus ATCC 29213 by microdilution test; type: functional
Outline: (§1)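 MIC by standard broth microdilution following CLSI recommendations, in Mueller Hinton broth supplemented with Ca²⁺ (20-25 mg/L) and Mg²⁺ (10-12.5 mg/L); ATCC reference strains included in the panel.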

Pseudomonas aeruginosa [2] = assay: Antibacterial activity against Pseudomonas aeruginosa ATCC 27853 by microdilution test; type: functional
Outline: (§2)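 MIC by standard broth microdilution following CLSI recommendations, in Mueller Hinton broth supplemented with Ca²⁺ (20-25mg/L) and Mg²⁺ (10-12.5mg/L); peptides tested against a panel of multi-resistant clinical isolates plus ATCC reference strains.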

Staphylococcus aureus [3] = assay: Antibacterial activity against Staphylococcus aureus M6794 clinical isolate expressing mecA gene by microdilution test; type: functional; outline: as §1
Klebsiella pneumoniae [4] = assay: Antibacterial activity against Klebsiella pneumoniae M13540 clinical isolate expressing blaKPC-2 gene by microdilution test; type: functional; outline: as §2
Staphylococcus cohnii = assay: Antibacterial activity against Staphylococcus cohnii M6767 clinical isolate expressing mecA gene by microdilution test; type: functional; outline: as §1
[5] = Toxicity in human RBC assessed as hemolytic activity relative to control; type: cell-based, Erythrocyte; details: red blood cells (RBC), read-out: Activity
Outline: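 Heparinized human whole blood diluted 3x in PBS and centrifuged 10 min at 1500 rpm, repeated three times. Cells resuspended to 10% (v/v), then diluted to about 0.5% (v/v). Peptides added at various concentrations for 30 min at 37 °C. Supernatant absorbance read at 550 nm. Lysis calculated against buffer (0%) and water (100%). Readings taken in triplicate and averaged.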

Escherichia coli = assay: Antibacterial activity against Escherichia coli ATCC 25922 by microdilution test; type: functional; outline: as §2
Pseudomonas aeruginosa [6] = assay: Antibacterial activity against Pseudomonas aeruginosa M13513 clinical isolate expressing blaKPC-2 gene by microdilution test; type: functional; outline: as §2
Staphylococcus warneri = assay: Antibacterial activity against Staphylococcus warneri M6823 clinical isolate expressing mecA gene by microdilution test; type: functional; outline: as §1
Acinetobacter sp. [7] = assay: Antibacterial activity against Acinetobacter sp. M5282 clinical isolate expressing blaOXA-51 gene by microdilution test; type: functional; outline: as §2
Acinetobacter sp. [8] = assay: Antibacterial activity against Acinetobacter sp. M9665 clinical isolate expressing blaOXA-51 gene by microdilution test; type: functional; outline: as §2
Acinetobacter sp. [9] = assay: Antibacterial activity against Acinetobacter sp. M5277 clinical isolate expressing blaPER gene by microdilution test; type: functional; outline: as §2
Enterococcus faecium [10] = assay: Antibacterial activity against Enterococcus faecium M2481 clinical isolate expressing vanB gene by microdilution test; type: functional; outline: as §2
Acinetobacter sp. [11] = assay: Antibacterial activity against Acinetobacter sp. M5949 clinical isolate expressing blaOXA-23 and blaOXA-GVI gene by microdilution test; type: functional; outline: as §2
Pseudomonas aeruginosa [12] = assay: Antibacterial activity against Pseudomonas aeruginosa M5470 by microdilution test; type: functional; outline: as §1
Enterococcus faecium [13] = assay: Antibacterial activity against Enterococcus faecium M2304 clinical isolate expressing vanA gene by microdilution test; type: functional; outline: as §2
Pseudomonas aeruginosa [14] = assay: Antibacterial activity against Pseudomonas aeruginosa M5109 clinical isolate expressing blaVIM and blaGES-1 gene by microdilution test; type: functional; outline: as §1
Klebsiella pneumoniae [15] = assay: Antibacterial activity against Klebsiella pneumoniae M9170 clinical isolate expressing blaOXA-GIII gene by microdilution test; type: functional; outline: as §2
Pseudomonas aeruginosa [16] = assay: Antibacterial activity against Pseudomonas aeruginosa M7907 clinical isolate expressing blaPER gene by microdilution test; type: functional; outline: as §1
Enterococcus faecium [17] = assay: Antibacterial activity against Enterococcus faecium M2619 clinical isolate expressing vanB gene by microdilution test; type: functional; outline: as §2
Pseudomonas aeruginosa [18] = assay: Antibacterial activity against Pseudomonas aeruginosa PCOS12 by microdilution test; type: functional; outline: as §1
Acinetobacter sp. [19] = assay: Antibacterial activity against Acinetobacter sp. M7978 clinical isolate expressing blaIMP-1 gene by microdilution test; type: functional; outline: as §2
Acinetobacter sp. [20] = assay: Antibacterial activity against Acinetobacter sp. M5179 clinical isolate expressing blaOXA-51 gene by microdilution test; type: functional; outline: as §2
Enterococcus faecium [21] = assay: Antibacterial activity against Enterococcus faecium M6261 by microdilution test; type: functional; outline: as §2
Acinetobacter sp. [22] = assay: Antibacterial activity against Acinetobacter sp. M9013 clinical isolate expressing blaOXA-51 and blaIMP gene by microdilution test; type: functional; outline: as §2
Acinetobacter sp. [23] = assay: Antibacterial activity against Acinetobacter sp. M7489 clinical isolate expressing blaOXA-51 and blaTEM gene by microdilution test; type: functional; outline: as §2
Acinetobacter sp. [24] = assay: Antibacterial activity against Acinetobacter sp. PFAV1 clinical isolate expressing blaOXA-51, blaOXA-58 and blaPER gene by microdilution test; type: functional; outline: as §2
Klebsiella pneumoniae [25] = assay: Antibacterial activity against Klebsiella pneumoniae M9491 clinical isolate expressing blaMOX gene by microdilution test; type: functional; outline: as §2
Enterococcus faecalis [26] = assay: Antibacterial activity against Enterococcus faecalis M6383 clinical isolate expressing vanA gene by microdilution test; type: functional; outline: as §2
Klebsiella pneumoniae [27] = assay: Antibacterial activity against Klebsiella pneumoniae PFAV3 by microdilution test; type: functional; outline: as §2
Enterococcus faecium [28] = assay: Antibacterial activity against Enterococcus faecium PZAP95 by microdilution test; type: functional; outline: as §2
Pseudomonas aeruginosa [29] = assay: Antibacterial activity against Pseudomonas aeruginosa M7723 clinical isolate expressing blaKPC-2 gene by microdilution test; type: functional; outline: as §1
Enterococcus faecalis [30] = assay: Antibacterial activity against Enterococcus faecalis M6534 clinical isolate expressing vanB gene by microdilution test; type: functional; outline: as §2
Enterococcus faecium [31] = assay: Antibacterial activity against Enterococcus faecium M2664 clinical isolate expressing vanA gene by microdilution test; type: functional; outline: as §2
Klebsiella pneumoniae [32] = assay: Antibacterial activity against Klebsiella pneumoniae M9140 clinical isolate expressing blaCIT gene by microdilution test; type: functional; outline: as §2
Pseudomonas aeruginosa [33] = assay: Antibacterial activity against Pseudomonas aeruginosa M7728 clinical isolate expressing blaIMP gene by microdilution test; type: functional; outline: as §1
Acinetobacter sp. [34] = assay: Antibacterial activity against Acinetobacter sp. M13523 clinical isolate expressing blaOXA-51 gene by microdilution test; type: functional; outline: as §2
Pseudomonas aeruginosa [35] = assay: Antibacterial activity against Pseudomonas aeruginosa M11005 clinical isolate expressing blaKPC-2 gene by microdilution test; type: functional; outline: as §2
Pseudomonas aeruginosa [36] = assay: Antibacterial activity against Pseudomonas aeruginosa M5200 clinical isolate expressing blaVIM and blaGES-1 gene by microdilution test; type: functional; outline: as §1
Enterococcus gallinarum [37] = assay: Antibacterial activity against Enterococcus gallinarum M2685 clinical isolate expressing vanC1 and vanA gene by microdilution test; type: functional; outline: as §2
Enterococcus gallinarum [38] = assay: Antibacterial activity against Enterococcus gallinarum M2723 clinical isolate expressing vanC1 and vanA gene by microdilution test; type: functional; outline: as §2
Enterococcus faecalis [39] = assay: Antibacterial activity against Enterococcus faecalis ATCC 29212 by microdilution test; type: functional; outline: as §2
Enterococcus faecalis [40] = assay: Antibacterial activity against Enterococcus faecalis M4449 clinical isolate expressing vanA gene by microdilution test; type: functional; outline: as §2
Pseudomonas aeruginosa [41] = assay: Antibacterial activity against Pseudomonas aeruginosa M7525 clinical isolate expressing blaSPM gene by microdilution test; type: functional; outline: as §1
Enterococcus faecalis [42] = assay: Antibacterial activity against Enterococcus faecalis M4992 clinical isolate expressing vanA gene by microdilution test; type: functional; outline: as §2
Enterococcus faecalis [43] = assay: Antibacterial activity against Enterococcus faecalis ATCC 51299 clinical isolate expressing vanB gene by microdilution test; type: functional; outline: as §2
Enterococcus faecalis [44] = assay: Antibacterial activity against Enterococcus faecalis M4899 clinical isolate expressing vanB gene by microdilution test; type: functional; outline: as §2
Enterococcus faecalis [45] = assay: Antibacterial activity against Enterococcus faecalis M6983 clinical isolate expressing vanA gene by microdilution test; type: functional; outline: as §2
Pseudomonas aeruginosa [46] = assay: Antibacterial activity against Pseudomonas aeruginosa M7712 clinical isolate expressing blaSPM gene by microdilution test; type: functional; outline: as §1

MIC90 (Staphylococcus aureus [1]): inactive
MIC90 (Pseudomonas aeruginosa [2]): inactive
MIC90 (Staphylococcus aureus [3]): inactive
MIC90 (Klebsiella pneumoniae [4]): inactive
MIC90 (Staphylococcus cohnii): inactive
MIC90 (Escherichia coli): inactive
MIC90 (Pseudomonas aeruginosa [6]): inactive
MIC90 (Staphylococcus warneri): inactive
Molecule: CC[C@H](C)[C@H](NC(=O)[C@H](CCCCN)NC(=O)[C@H](CCCNC(=N)N)NC(=O)[C@H](CC(N)=O)NC(=O)CNC(=O)[C@H](CCCNC(=N)N)NC(=O)[C@H](Cc1ccccc1)NC(=O)[C@@H](NC(=O)[C@H](CS)NC(=O)[C@H](Cc1cnc[nH]1)NC(=O)[C@H](CC(C)C)NC(=O)[C@@H]1CCCN1C(=O)[C@H](CCC(N)=O)NC(=O)[C@@H]1CCCN1C(=O)[C@@H](NC(=O)[C@H](CC(N)=O)NC(=O)[C@@H]1CCCN1C(=O)[C@H](CC(C)C)NC(=O)CNC(=O)[C@@H](NC(=O)CNC(=O)[C@H](CO)NC(=O)[C@H](CC(C)C)NC(=O)[C@H](CC(C)C)NC(=O)[C@H](CC(=O)O)NC(=O)[C@H](CS)NC(=O)[C@@H](NC(=O)[C@@H](N)[C@@H](C)O)[C@@H](C)O)C(C)C)C(C)C)C(C)C)C(=O)N[C@@H](CCCCN)C(=O)N[C@@H](Cc1c[nH]c2ccccc12)C(N)=O (H-TTCDLLSGVGLPNVPQPLHCVFRGNRKIKW-NH2)
hemolysis [5]: 1.72%

MIC90 (Acinetobacter sp. [7]): inactive
MIC90 (Acinetobacter sp. [8]): inactive
MIC90 (Acinetobacter sp. [9]): inactive
MIC90 (Enterococcus faecium [10]): inactive
MIC90 (Acinetobacter sp. [11]): inactive
MIC90 (Pseudomonas aeruginosa [12]): inactive
MIC90 (Pseudomonas aeruginosa [2]): inactive
MIC90 (Enterococcus faecium [13]): inactive
MIC90 (Pseudomonas aeruginosa [14]): inactive
MIC90 (Klebsiella pneumoniae [4]): inactive
MIC90 (Klebsiella pneumoniae [15]): inactive
MIC90 (Pseudomonas aeruginosa [16]): inactive
MIC90 (Enterococcus faecium [17]): inactive
MIC90 (Pseudomonas aeruginosa [18]): inactive
MIC90 (Acinetobacter sp. [19]): inactive
MIC90 (Acinetobacter sp. [20]): inactive
MIC90 (Enterococcus faecium [21]): inactive
MIC90 (Acinetobacter sp. [22]): inactive
MIC90 (Acinetobacter sp. [23]): inactive
MIC90 (Acinetobacter sp. [24]): inactive
MIC90 (Klebsiella pneumoniae [25]): inactive
MIC90 (Enterococcus faecalis [26]): inactive
MIC90 (Klebsiella pneumoniae [27]): inactive
MIC90 (Enterococcus faecium [28]): inactive
MIC90 (Pseudomonas aeruginosa [29]): inactive
MIC90 (Enterococcus faecalis [30]): inactive
MIC90 (Enterococcus faecium [31]): inactive
MIC90 (Klebsiella pneumoniae [32]): inactive
MIC90 (Escherichia coli): inactive
MIC90 (Pseudomonas aeruginosa [33]): inactive
MIC90 (Acinetobacter sp. [34]): inactive
MIC90 (Pseudomonas aeruginosa [35]): inactive
MIC90 (Pseudomonas aeruginosa [36]): inactive
MIC90 (Enterococcus gallinarum [37]): inactive
MIC90 (Enterococcus gallinarum [38]): inactive
MIC90 (Enterococcus faecalis [39]): inactive
MIC90 (Enterococcus faecalis [40]): inactive
MIC90 (Pseudomonas aeruginosa [6]): inactive
MIC90 (Pseudomonas aeruginosa [41]): inactive
MIC90 (Enterococcus faecalis [42]): inactive
MIC90 (Enterococcus faecalis [43]): inactive
MIC90 (Enterococcus faecalis [44]): inactive
MIC90 (Enterococcus faecalis [45]): inactive
MIC90 (Pseudomonas aeruginosa [46]): inactive
Molecule: H-FGKEKKAWWRRRKWLK-NH2
hemolysis [5]: 1.5%
